Source: ChEMBL document CHEMBL2424621, “Discovery, synthesis and biological evaluation of cycloprotoberberine derivatives as potential antitumor agents” (Eur J Med Chem, 2013)
≈ marks a conversion by molar mass, not a printed value. Calls of active or inactive are those of the source. The calls are words filed in the database; no cut-off is given here.

Key:
HepG2 [1] = test: Antiproliferative activity against human HepG2 cells assessed as growth inhibition at 0.6 ug/ml after 48 hrs by SRB assay; type: functional; details: HepG2, 48 h, read-out: GI
In short: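 Single-concentration SRB screen. HepG2 cells were grown in MEM-EBSS with 10% FBS and exposed to 0.6 µg/mL compound for 48 h alongside untreated controls. Cells were fixed with TCA and stained with SRB, then read at 492 nm. Results are given as % inhibition versus control, from triplicates reported as mean and SD.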

HepG2 [2] = test: Antiproliferative activity against human HepG2 cells assessed as growth inhibition after 24 hrs by SRB assay; type: functional, cell-based; details: HepG2, 24 h
In short: (§1)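 SRB assay. Cells were seeded at 4×10^3–8×10^3/mL in MEM-EBSS with 10% heat-inactivated FBS at 37 °C and 5% CO2, then treated at 0.039, 0.15, 0.63 and 2.5 µg/mL for 24 or 48 h. Cells were fixed with 50% TCA, stained with 0.4% SRB in 1% acetic acid and solubilized in 10 mM Trizma base, with absorbance read at 492 nm. IC50 is the concentration giving 50% of control cell number, from triplicates reported as mean and SD.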

HepG2 [3] = test: Antiproliferative activity against human HepG2 cells assessed as growth inhibition after 48 hrs by SRB assay; type: functional, cell-based; details: HepG2, 48 h; in short: as §1
HCT-116 [4] = test: Antiproliferative activity against human HCT116 cells assessed as growth inhibition after 48 hrs by SRB assay; type: functional, cell-based; details: HCT-116, 48 h; in short: as §1
HCT-116 [5] = test: Antiproliferative activity against human HCT116 cells assessed as growth inhibition after 24 hrs by SRB assay; type: functional, cell-based; details: HCT-116, 24 h; in short: as §1
[6] = target: DNA topoisomerase 2-alpha (Homo sapiens) (UniProt P11388); details: 100 ug/ml
HCT-116 [7] = test: Cell cycle arrest in human HCT116 cells assessed as accumulation at G0/G1 phase at 0.5 ug/ml after 12 hrs using propidium iodide staining by flow cytometric analysis (reference value: 48.7%); type: functional
HCT-116 [8] = test: Cell cycle arrest in human HCT116 cells assessed as accumulation at G0/G1 phase at 0.5 ug/ml after 4 hrs using propidium iodide staining by flow cytometric analysis (reference value: 48.7%); type: functional
HCT-116 [9] = test: Cell cycle arrest in human HCT116 cells assessed as accumulation at S phase at 0.5 ug/ml after 24 hrs using propidium iodide staining by flow cytometric analysis (reference value: 29.1%); type: functional
HCT-116 [10] = test: Cell cycle arrest in human HCT116 cells assessed as accumulation at G0/G1 phase at 0.5 ug/ml after 24 hrs using propidium iodide staining by flow cytometric analysis (reference value: 48.7%); type: functional
HCT-116 [11] = test: Cell cycle arrest in human HCT116 cells assessed as accumulation at S phase at 0.5 ug/ml after 4 hrs using propidium iodide staining by flow cytometric analysis (reference value: 29.1%); type: functional
[12] = target: T1, DNA topoisomerase 1 (Homo sapiens) (UniProt P11387); test: Inhibition of human DNA topoisomerase 1 assessed as decrease in mobility of relaxed isomers of supercoiled pBR322 DNA at 15 uM after 30 mins
T1 sequence (whole entry): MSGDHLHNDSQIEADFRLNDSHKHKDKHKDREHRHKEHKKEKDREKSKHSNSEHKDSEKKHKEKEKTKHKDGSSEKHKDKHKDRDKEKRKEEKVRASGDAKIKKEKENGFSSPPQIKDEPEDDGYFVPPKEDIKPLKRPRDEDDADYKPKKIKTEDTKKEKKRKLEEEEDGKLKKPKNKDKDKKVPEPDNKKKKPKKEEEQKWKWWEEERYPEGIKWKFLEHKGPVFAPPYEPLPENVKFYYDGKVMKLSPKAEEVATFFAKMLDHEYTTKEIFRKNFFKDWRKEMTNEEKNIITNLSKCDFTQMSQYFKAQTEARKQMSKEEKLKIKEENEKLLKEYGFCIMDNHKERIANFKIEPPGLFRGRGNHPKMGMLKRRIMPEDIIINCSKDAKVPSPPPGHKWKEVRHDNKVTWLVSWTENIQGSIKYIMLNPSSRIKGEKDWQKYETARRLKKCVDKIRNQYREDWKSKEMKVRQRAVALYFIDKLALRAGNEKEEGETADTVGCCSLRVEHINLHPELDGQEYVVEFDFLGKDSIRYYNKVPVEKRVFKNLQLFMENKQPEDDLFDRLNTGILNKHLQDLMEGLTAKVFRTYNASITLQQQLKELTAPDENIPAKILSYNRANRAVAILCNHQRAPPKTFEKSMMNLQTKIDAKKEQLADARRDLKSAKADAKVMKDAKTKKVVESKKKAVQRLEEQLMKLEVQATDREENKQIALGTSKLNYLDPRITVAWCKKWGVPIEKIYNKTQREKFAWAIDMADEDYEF
In short: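 Gel-based relaxation assay with 1 unit human Top I. Enzyme was preincubated with compound at 37 °C for 20 min, then 0.5 µg supercoiled pBR322 DNA was added and incubated at 37 °C for 30 min. Reactions were stopped with 0.5% SDS, bromophenol blue and 15% glycerol. Relaxed and supercoiled forms were resolved by agarose electrophoresis.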

[13] = Antiproliferative activity against human MCF7/ADR cells assessed as growth inhibition after 24 to 48 hrs by SRB assay; type: functional, cell-based; details: NCI/ADR-RES
In short: (§2)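 Parental MCF-7 cells and doxorubicin-resistant MCF-7/ADrR cells were tested; the resistant line was maintained in medium containing DOX. Each line was treated at 0.039–2.5 µg/mL for 24 and 48 h. Growth was read by SRB staining after TCA fixation, with absorbance at 492 nm. IC50 is the concentration reducing cell number to 50% of control, from triplicates.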

HCT-116 [14] = test: Cell cycle arrest in human HCT116 cells assessed as accumulation at G2/M phase at 0.5 ug/ml after 24 hrs using propidium iodide staining by flow cytometric analysis (reference value: 22.2%); type: functional
HCT-116 [15] = test: Cell cycle arrest in human HCT116 cells assessed as accumulation at G2/M phase at 0.5 ug/ml after 4 hrs using propidium iodide staining by flow cytometric analysis (reference value: 22.2%); type: functional
HCT-116 [16] = test: Cell cycle arrest in human HCT116 cells assessed as accumulation at G2/M phase at 0.5 ug/ml after 12 hrs using propidium iodide staining by flow cytometric analysis (reference value: 22.2%); type: functional
[17] = target: DNA topoisomerase 2-alpha (Homo sapiens) (UniProt P11388); test: Inhibition of human DNA topoisomerase 2 assessed as decatenation of kinetoplast DNA at 15 ug/ml after 30 mins
In short: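 Decatenation assay with 0.15 µg kinetoplast DNA and 4 U human Top II. Buffer was 50 mM Tris-HCl pH 8, 120 mM KCl, 10 mM MgCl2, 0.5 mM ATP, 0.5 mM DTT and 30 µg/mL BSA, incubated at 37 °C for 30 min with or without compound. Reactions were stopped with Sarkosyl loading dye and run on 1% agarose in TAE at 4 V/cm for 40 min. Gels were stained with ethidium bromide and imaged under UV.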

HCT-116 [18] = test: Cell cycle arrest in human HCT116 cells assessed as accumulation at S phase at 0.5 ug/ml after 12 hrs using propidium iodide staining by flow cytometric analysis (reference value: 29.1%); type: functional
MCF7 = test: Antiproliferative activity against human MCF7 cells assessed as growth inhibition after 24 to 48 hrs by SRB assay; type: functional, cell-based; in short: as §2
[19] = target: T1, DNA topoisomerase 1 (Homo sapiens); details: 18 to 36 uM

Sequence of DNA topoisomerase 2-alpha (Homo sapiens) (P11388 whole entry): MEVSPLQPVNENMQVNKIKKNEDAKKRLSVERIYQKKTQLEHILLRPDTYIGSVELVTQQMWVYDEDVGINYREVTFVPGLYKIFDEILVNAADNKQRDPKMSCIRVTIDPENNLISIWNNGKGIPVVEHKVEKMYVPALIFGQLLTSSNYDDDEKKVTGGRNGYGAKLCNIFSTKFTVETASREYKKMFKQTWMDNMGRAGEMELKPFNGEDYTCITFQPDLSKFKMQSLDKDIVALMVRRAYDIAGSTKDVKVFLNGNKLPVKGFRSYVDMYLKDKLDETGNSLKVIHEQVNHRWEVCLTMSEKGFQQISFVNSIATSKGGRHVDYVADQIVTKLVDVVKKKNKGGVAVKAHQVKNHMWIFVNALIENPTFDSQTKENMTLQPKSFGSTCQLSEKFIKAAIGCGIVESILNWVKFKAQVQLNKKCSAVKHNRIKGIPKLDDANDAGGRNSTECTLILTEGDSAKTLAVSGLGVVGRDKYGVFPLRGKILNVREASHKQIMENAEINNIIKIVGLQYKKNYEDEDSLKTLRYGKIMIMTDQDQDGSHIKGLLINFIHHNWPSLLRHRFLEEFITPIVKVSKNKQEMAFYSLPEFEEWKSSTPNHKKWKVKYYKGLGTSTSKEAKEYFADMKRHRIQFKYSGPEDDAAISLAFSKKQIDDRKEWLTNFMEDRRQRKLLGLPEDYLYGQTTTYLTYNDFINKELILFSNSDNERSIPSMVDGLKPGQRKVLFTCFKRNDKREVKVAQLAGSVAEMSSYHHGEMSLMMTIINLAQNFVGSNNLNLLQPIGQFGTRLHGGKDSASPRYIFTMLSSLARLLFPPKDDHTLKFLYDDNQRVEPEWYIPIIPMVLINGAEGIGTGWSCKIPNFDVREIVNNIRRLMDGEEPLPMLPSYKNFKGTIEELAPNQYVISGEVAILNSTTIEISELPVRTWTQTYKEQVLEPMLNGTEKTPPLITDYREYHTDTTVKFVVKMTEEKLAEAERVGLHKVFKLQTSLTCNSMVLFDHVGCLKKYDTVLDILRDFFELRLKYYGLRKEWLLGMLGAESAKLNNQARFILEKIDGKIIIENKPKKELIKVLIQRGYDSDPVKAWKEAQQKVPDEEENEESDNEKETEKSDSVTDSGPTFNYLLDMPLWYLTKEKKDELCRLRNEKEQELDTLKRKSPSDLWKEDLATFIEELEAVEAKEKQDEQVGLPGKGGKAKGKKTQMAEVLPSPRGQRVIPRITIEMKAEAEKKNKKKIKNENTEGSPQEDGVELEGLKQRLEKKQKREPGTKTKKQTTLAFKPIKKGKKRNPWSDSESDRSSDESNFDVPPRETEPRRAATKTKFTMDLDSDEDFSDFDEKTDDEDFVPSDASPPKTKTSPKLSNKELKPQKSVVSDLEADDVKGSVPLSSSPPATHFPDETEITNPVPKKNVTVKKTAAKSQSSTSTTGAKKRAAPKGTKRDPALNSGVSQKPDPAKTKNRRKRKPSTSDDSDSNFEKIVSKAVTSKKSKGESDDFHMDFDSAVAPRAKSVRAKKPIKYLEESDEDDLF

SMILES | inhibition of growth at 0.6 µg/mL (HepG2 [1]) [%] | IC50 (HepG2 [2]) [nM] | IC50 (HepG2 [3]) [nM] | IC50 (HCT-116 [4]) [nM] | IC50 (HCT-116 [5]) [nM] | other results
COc1ccc2c(c[n+]3c4c2ccc2c5c(cc(c24)CC3)OCO5)c1OC(=O)c1ccc(F)c([N+](=O)[O-])c1 | 69.6 |  |  |  |  | 
COc1ccc2c(c[n+]3c4c2ccc2c5c(cc(c24)CC3)OCO5)c1OC(=O)c1ccc2c(c1)OCO2 | 88.6 | 420 | 220 | 450 | 3060 | 
CCCCOc1c(OC)ccc2c1c[n+]1c3c2ccc2c4c(cc(c23)CC1)OCO4 | 62.6 |  |  |  |  | 
COc1ccc2c(c[n+]3c4c2ccc2c5c(cc(c24)CC3)OCO5)c1OS(=O)(=O)c1ccccc1 | 56.2 |  |  |  |  | 
COc1ccc2c(c[n+]3c4c2ccc2c5c(cc(c24)CC3)OCO5)c1OC(=O)c1ccc(C)cc1 | 63.7 |  |  |  |  | 
COc1ccc2c(c[n+]3c4c2ccc2c5c(cc(c24)CC3)OCO5)c1OS(=O)(=O)c1ccc(NC(C)=O)cc1 | 8.9 |  |  |  |  | 
COc1ccc2c(c[n+]3c4c2ccc2c5c(cc(c24)CC3)OCO5)c1OCc1ccc(F)cc1F | 50.7 |  |  |  |  | 
COc1ccc(C(=O)Oc2c(OC)ccc3c2c[n+]2c4c3ccc3c5c(cc(c34)CC2)OCO5)cc1 | 84.5 | 440 | 410 | 430 | 390 | 
COc1ccc2c(c[n+]3c4c2ccc2c5c(cc(c24)CC3)OCO5)c1OC(=O)c1ccc(F)cc1F | 92.5 | 620 | 130 | 390 | 3110 | 
COc1ccc2c(c[n+]3c4c2ccc2c5c(cc(c24)CC3)OCO5)c1OC(=O)c1ccc(C)c([N+](=O)[O-])c1 | 50.9 |  |  |  |  | 
CCOc1c(OC)ccc2c1c[n+]1c3c2ccc2c4c(cc(c23)CC1)OCO4 | 41.9 |  |  |  |  | 
COc1ccc2c(c[n+]3c4c2ccc2c5c(cc(c24)CC3)OCO5)c1O | 50 |  |  |  |  | 
COc1cc([C@@H]2c3cc4c(cc3[C@@H](O[C@@H]3O[C@@H]5CO[C@@H](C)O[C@H]5[C@H](O)[C@H]3O)[C@H]3COC(=O)[C@H]23)OCO4)cc(OC)c1O |  |  |  |  |  | inhibition [6]: Active
COc1ccc2c(c[n+]3c4c2ccc2c5c(cc(c24)CC3)OCO5)c1OCc1ccccc1 | 53.3 |  |  |  |  | 
COc1ccc2c(c[n+]3c4c2ccc2c5c(cc(c24)CC3)OCO5)c1OC(=O)c1ccccc1F | 93.7 | 930 | 150 | 280 | 420 | 
COc1ccc2c(c[n+]3c4c2ccc2c5c(cc(c24)CC3)OCO5)c1OC | 53.4 | 1200 | 710 | 1710 | 560 | 
COc1ccc2c(c[n+]3c4c2ccc2c5c(cc(c24)CC3)OCO5)c1OC(=O)c1ccccc1.[Cl-] | 86.6 | 470 | 140 | 410 | 5610 | Activity (HCT-116 [7]): 2.29%; Activity (HCT-116 [8]): 13.2%; Activity (HCT-116 [9]): 24.6%; Activity (HCT-116 [10]): 2.18%; Activity (HCT-116 [11]): 57.5%; inhibition [12]: Active; IC50 [13]: 3.66 µg/mL; Activity (HCT-116 [14]): 73.3%; Activity (HCT-116 [15]): 29.3%; Activity (HCT-116 [16]): 51.8%; inhibition [17]: Active; Activity (HCT-116 [18]): 45.9%; IC50 (MCF7): 2.5 µg/mL
COc1ccc(C(=O)Oc2c(OC)ccc3c2c[n+]2c4c3ccc3c5c(cc(c34)CC2)OCO5)cc1[N+](=O)[O-] | 53.6 |  |  |  |  | 
COc1cccc2c1C(=O)c1c(O)c3c(c(O)c1C2=O)C[C@@](O)(C(=O)CO)C[C@@H]3O[C@H]1C[C@H](N)[C@H](O)[C@H](C)O1 [DOXORUBICIN] |  |  |  |  |  | IC50 [13]: 24.4 µg/mL (≈ 44.9 µM)
COc1cc(C(=O)Oc2c(OC)ccc3c2c[n+]2c4c3ccc3c5c(cc(c34)CC2)OCO5)cc(OC)c1OC | 86.5 | 380 | 320 | 370 | 920 | 
CC[C@@]1(O)C(=O)OCc2c1cc1n(c2=O)Cc2cc3cc(O)ccc3nc2-1 [HYDROXYCAMPTOTHECIN] | 85.4 |  |  |  |  | inhibition [19]: Active
COc1ccc2c(c[n+]3c4c2ccc2c5c(cc(c24)CC3)OCO5)c1OC(=O)c1ccccc1Cl | 62.3 |  |  |  |  | 
COc1ccc2c(c[n+]3c4c2ccc2c5c(cc(c24)CC3)OCO5)c1OC(=O)c1ccc(F)cc1 | 70.3 |  |  |  |  | 
COc1ccc2c(c[n+]3c4c2ccc2c5c(cc(c24)CC3)OCO5)c1OC(C)=O | 88.7 | 1010 | 190 | 840 | 90 | 
